Calls of active or inactive are those of the source. No cut-off for these calls is given here.
Columns and labels:
[1] = target: Serine/threonine-protein kinase MRCK gamma (Homo sapiens) (UniProt Q6DT37); experiment: Binding affinity to wild-type human partial length DMPK2 (S46 to S408 residues) expressed in bacterial expression system assessed as residual binding level at 1 uM by Kinomescan method relative to control
[2] = target: LIM domain kinase 2 (Homo sapiens) (UniProt P53671); experiment: Binding affinity to wild-type human full length LIMK2 (M1 to P638 residues) expressed in bacterial expression system assessed as residual binding level at 1 uM by Kinomescan method relative to control
Method in brief: (§1)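 Active-site-directed KinomeScan competition binding panel covering 468 kinases, compound tested at 1 μM. Each readout is the kinase signal remaining with compound, expressed as a percentage of the DMSO control. […]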

[3] = target: Ankyrin repeat and protein kinase domain-containing protein 1 (Homo sapiens) (UniProt Q8NFD2); experiment: Binding affinity to wild-type human partial length ANKK1 (M1 to A305 residues) expressed in mammalian expression system assessed as residual binding level at 1 uM by Kinomescan method relative to control
Method in brief: (§2)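 KinomeScan, an active site-directed competition binding panel of 468 kinases. The test compound was at 1 μM. The readout is remaining kinase binding as a percentage of the DMSO control. Scores above 35% were treated as weak binding and not listed.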

[4] = test system: Tyrosine-protein kinase ABL1 (Homo sapiens), P00519 [T315I]; experiment: Binding affinity to human phosphorylated ABL1 T315I mutant (S229 to K512 residues) expressed in mammalian expression system assessed as residual binding level at 1 uM by Kinomescan method relative to control; method in brief: as §1
[5] = target: Calcium/calmodulin-dependent protein kinase type IV (Homo sapiens) (UniProt Q16566); experiment: Binding affinity to wild-type human partial length CAMK4 (A22 to A322 residues) expressed in bacterial expression system assessed as residual binding level at 1 uM by Kinomescan method relative to control
[6] = target: Cyclin-dependent kinase 18 (Homo sapiens) (UniProt Q07002); experiment: Binding affinity to wild-type human full length PCTK3 (M3 to F474 residues) expressed in bacterial expression system assessed as residual binding level at 1 uM by Kinomescan method relative to control; method in brief: as §2
HCC827 [7] = experiment: Antiproliferative activity against human HCC827 cells assessed as reduction in cell viability incubated for 72 hrs by cell-titer glo assay relative to control; type: functional
Method in brief: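 Cells seeded at 2000 cells/well, dosed next day with a range of concentrations (DMSO 0.2% as control), 72 h exposure, viability read by CellTiter-Glo luminescence. Dose–response curves and GR values derived with the online GR calculator. Two independent experiments, each in technical triplicate.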

HCC827 [8] = experiment: Antiproliferative activity against human HCC827 cells assessed as reduction in cell viability incubated for 72 hrs by cell-titer glo assay; details: HCC827, 72 h
[9] = target: Inhibitor of nuclear factor kappa-B kinase subunit alpha (Homo sapiens) (UniProt O15111); experiment: Binding affinity to wild-type human full length IKK-alpha (M1 to E745 residues) expressed in mammalian expression system assessed as residual binding level at 1 uM by Kinomescan method relative to control; method in brief: as §1
[10] = target: Phosphatidylinositol 4-phosphate 3-kinase C2 domain-containing subunit beta (Homo sapiens) (UniProt O00750); experiment: Binding affinity to wild-type human partial length PIK3C2B (M1 to L1634 residues) expressed in mammalian expression system assessed as residual binding level at 1 uM by Kinomescan method relative to control
[11] = target: Tyrosine-protein kinase Mer (Homo sapiens) (UniProt Q12866); experiment: Binding affinity to wild-type human partial length MERTK (R557 to L884 residues) expressed in bacterial expression system assessed as residual binding level at 1 uM by Kinomescan method relative to control
[12] = target: Serine/threonine-protein kinase Nek1 (Homo sapiens) (UniProt Q96PY6); experiment: Binding affinity to wild-type human partial length NEK1 (M1 to K278 residues) expressed in bacterial expression system assessed as residual binding level at 1 uM by Kinomescan method relative to control
[13] = target: Fibroblast growth factor receptor 3 (Homo sapiens) (UniProt P22607); experiment: Binding affinity to wild-type human partial length FGFR3 (R442 to S771 residues) expressed in bacterial expression system assessed as residual binding level at 1 uM by Kinomescan method relative to control
[14] = target: Ephrin type-A receptor 4 (Homo sapiens) (UniProt P54764); experiment: Binding affinity to wild-type human partial length EPHA4 (T601 to R897 residues) expressed in bacterial expression system assessed as residual binding level at 1 uM by Kinomescan method relative to control
Method in brief: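 Active-site-directed competition binding panel of 468 kinases (KinomeScan), compound at 1 μM. The read-out is kinase remaining bound, given as a percentage of the DMSO control. […]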

[15] = target: Fibroblast growth factor receptor 2 (Homo sapiens) (UniProt P21802); experiment: Binding affinity to wild-type human partial length FGFR2 (D457 to E769 residues) expressed in bacterial expression system assessed as residual binding level at 1 uM by Kinomescan method relative to control
[16] = target: Dual specificity mitogen-activated protein kinase kinase; MEK1/2 (Homo sapiens) (UniProt P36507+Q02750); experiment: Inhibition of MEK1/2 in human NCI-H1975 cells assessed as blocking of MEK1/2 pulldown at 1 uM in presence of TL13-68 incubated for 2 hrs by Western blot analysis; type: cell-based
Method in brief: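 H1975 or HCC827 cells treated with 1 μM compound or DMSO for 2 h, rinsed twice in cold PBS, and lysed in M-PER with protease/phosphatase inhibitors. Lysate rocked overnight at 4 °C with 1 μM TL13-68, then streptavidin pulldown with five cold washes. Bound kinases detected by Western blot. Two independent experiments.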

[17] = test system: Receptor-type tyrosine-protein kinase FLT3 (Homo sapiens), P36888 [R834Q]; experiment: Binding affinity to human partial length FLT3 R834Q mutant (V592 to Y969 residues) expressed in mammalian expression system assessed as residual binding level at 1 uM by Kinomescan method relative to control
Method in brief: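 KinomeScan active site-directed competition binding panel (468 kinases), compound tested at 1 μM. Result expressed as remaining kinase signal versus DMSO control (percent of control).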

[18] = target: Ribosomal protein S6 kinase beta-1 (Homo sapiens) (UniProt P23443); experiment: Binding affinity to wild-type human partial length S6K1 (M1 to S421 residues) expressed in mammalian expression system assessed as residual binding level at 1 uM by Kinomescan method relative to control
[19] = target: Serine/threonine-protein kinase pim-1 (Homo sapiens) (UniProt P11309); experiment: Binding affinity to wild-type human partial length PIM1 (A15 to K313 residues) expressed in bacterial expression system assessed as residual binding level at 1 uM by Kinomescan method relative to control
[20] = target: MAP/microtubule affinity-regulating kinase 3 (Homo sapiens) (UniProt P27448); experiment: Binding affinity to wild-type human full length MARK3 (M1 to L729 residues) expressed in bacterial expression system assessed as residual binding level at 1 uM by Kinomescan method relative to control; method in brief: as §2

Work on `C=CC(=O)Nc1ccccc1Nc1nc(Nc2ccc(N3CCN(C)CC3)cc2)ncc1C(=O)Nc1c(C)cccc1Cl` yielded an Activity [1] of 100%, an Activity [2] of 100% and an Activity [3] of 98%. It also gave an Activity [4] of 100%, an Activity [5] of 100% and an Activity [6] of 98%. It also gave an Emax (HCC827 [7]) of -0.6, an IC50 (HCC827 [8]) of 500 nM and an Activity [9] of 100%. For the same compound, the Activity [10] was 100%, the Activity [11] was 95% and the Activity [12] was 100%. The Activity [13] was 100%, the Activity [14] was 75% and the Activity [15] was 95%. For the same compound, the inhibition [16] was “inactive”, the Activity [17] was 100% and the Activity [18] was 95%. It also gave an Activity [19] of 100% and an Activity [20] of 90%.
